Reference: ChEMBL document CHEMBL1134284, “The biological effects of structural variation at the meta position of the aromatic rings and at the end of the alkenyl chain in the alkenyldiarylmethane series of non-nucleoside reverse transcriptase inhibitors” (J Med Chem, 2001)

What was measured:
[1] = (§1) Antiviral activity against Ba-L monocyte tropic isolate strain in monocyte; type: functional; details: Homo sapiens
How it was run: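 Monocytes isolated from hepatitis- and HIV-seronegative donors by Ficoll-Hypaque gradient, cultured 6 days into macrophages, then infected with Ba-L. Medium RPMI 1640 with 10% FBS, 2 mM glutamine, penicillin/streptomycin. Replication read as p24 antigen by ELISA 6 days postinfection. […] Run in triplicate, with AZT as positive control.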

[2] = as §1; type: ADME; details: human, monocytes; read-out: TC50 (the source's name)
How it was run: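 Monocytes isolated from hepatitis- and HIV-seronegative donors by Ficoll-Hypaque gradient, cultured 6 days, then infected. Medium RPMI 1640 with 10% FBS, 2 mM glutamine, penicillin/streptomycin. Virus replication measured by p24 antigen ELISA 6 days postinfection. […] Run in triplicate, SD within triplicate under 10%; AZT positive control.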

CCRF-CEM [3] = assay: Antiviral activity against site directed 4X AZT resistant isolate HIV-1 L100I in CEM cells; type: functional, cell-based, Homo sapiens
How it was run: (§2)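 CEM-SS cells infected with low-cytopathicity site-directed RT-mutant NL4-3 clones (A98G, L74V, 4XAZT = D67N/K70R/T215Y/K219Q, 4XAZT/L100I). Replication was quantified by p24 ELISA rather than cytoprotection. […] Triplicate, variation of mean about 10%.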

CCRF-CEM [4] = assay: Antiviral activity against site directed 4X AZT resistant isolate HIV-1 in CEM cells; type: functional, cell-based, Homo sapiens; details: ccrf-cem
CCRF-CEM [5] = assay: Antiviral activity against site directed resistant isolate HIV-1 K101E in CEM cells; type: functional, cell-based, Homo sapiens
CCRF-CEM [6] = assay: Antiviral activity against site directed resistant isolate HIV-1 K103N in CEM cells; type: functional, cell-based, Homo sapiens
How it was run: (§3)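 CEM-SS cells in RPMI 1640 with 10% heat-inactivated FBS were infected with NL4-3 molecular clones carrying site-directed RT mutations. Cytoprotection from virus-induced syncytial killing was read by MTS/phenazine ethosulfate reduction (A490) 6 days after infection. […] Triplicate, variation of mean about 10%.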

CCRF-CEM [7] = assay: Antiviral activity against site directed resistant isolate HIV-1 L100I in CEM cells; type: functional, cell-based, Homo sapiens; how it was run: as §3
CCRF-CEM [8] = assay: Antiviral activity against site directed resistant isolate HIV-1 L74V in CEM cells; type: functional, cell-based, Homo sapiens; how it was run: as §2
CCRF-CEM [9] = assay: Antiviral activity against site directed resistant isolate HIV-1 V106A in CEM cells; type: functional, cell-based, Homo sapiens; how it was run: as §3
CCRF-CEM [10] = assay: Antiviral activity against site directed resistant isolate HIV-1 Y181C in CEM cells; type: functional, cell-based, Homo sapiens; how it was run: as §3
CCRF-CEM [11] = assay: Antiviral activity against site directed resistant isolate HIV-1 Y188C in CEM cells; type: functional, cell-based, Homo sapiens; how it was run: as §3
CCRF-CEM [12] = assay: Antiviral activity against site directed resistant isolates in HIV-1 A98G CEM cells; type: functional, cell-based, Homo sapiens; how it was run: as §2
CCRF-CEM [13] = assay: Antiviral activity against site directed wild-type enzyme isolate HIV-1 NL4-3WT in CEM cells; type: functional, cell-based; details: Homo sapiens
How it was run: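 Wild-type NL4-3 in CEM-SS cells, measured both by MTS cytoprotection 6 days after infection and by p24 ELISA. The IC50 is the mean of the two methods' values.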

[14] = (§4) Antiviral activity against subtype isolate O strain in PBLs (peripheral blood lymphocytes); type: cell-based; details: human, read-out: TC50 (the source's name)
How it was run: (§5)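 PBMC from hepatitis- and HIV-seronegative donors isolated by Ficoll-Hypaque gradient and stimulated 3 days with phytohemagglutinin/IL-2 before infection. Medium RPMI 1640 with 10% FBS, 2 mM glutamine, penicillin/streptomycin. Replication read as supernatant reverse transcriptase activity. […] Run in triplicate, SD within triplicate under 10%; AZT positive control.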

[15] = (§6) Antiviral activity against multi drug resistant MDR 769 strain in PBLs (peripheral blood lymphocytes); type: ADME, cell-based; details: human, read-out: TC50 (the source's name); how it was run: as §5
[16] = (§7) Antiviral activity against subtype isolate A strain in PBLs (peripheral blood lymphocytes); type: ADME, cell-based; details: human, read-out: TC50 (the source's name); how it was run: as §5
[17] = (§8) Antiviral activity against subtype isolate B strain in PBLs (peripheral blood lymphocytes); type: ADME, cell-based; details: human, read-out: TC50 (the source's name); how it was run: as §5
[18] = Antiviral activity against subtype isolate C strain in PBLs (peripheral blood lymphocytes); type: ADME, cell-based; details: human, read-out: TC50 (the source's name); how it was run: as §5
[19] = (§9) Antiviral activity against subtype isolate E strain in PBLs (peripheral blood lymphocytes); type: ADME, cell-based; details: human, read-out: TC50 (the source's name); how it was run: as §5
[20] = (§10) Antiviral activity against subtype isolate F strain in PBLs (peripheral blood lymphocytes); type: cell-based; details: human, read-out: TC50 (the source's name); how it was run: as §5
[21] = (§11) Antiviral activity against subtype isolate G strain in PBLs (peripheral blood lymphocytes); type: cell-based; details: human, read-out: TC50 (the source's name); how it was run: as §5
[22] = (§12) Antiviral activity against ROJO virus strain in PBLs (peripheral blood lymphocytes); type: functional, cell-based; details: Homo sapiens
How it was run: (§13)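 PBMCs isolated from hepatitis- and HIV-seronegative donors by Ficoll-Hypaque gradient and stimulated 3 days with phytohemagglutinin/IL-2. Infected with pediatric low-passage clinical isolates or NIAID subtype isolates, in RPMI 1640 with 10% FBS, 2 mM glutamine, penicillin/streptomycin. Replication read as supernatant reverse transcriptase activity. […] Run in triplicate, with AZT as positive control.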

[23] = (§14) Antiviral activity against SLKA virus strain in PBLs (peripheral blood lymphocytes); type: functional, cell-based; details: Homo sapiens; how it was run: as §13
[24] = (§15) Antiviral activity against TEKI virus strain in PBLs (peripheral blood lymphocytes); type: functional, cell-based; details: Homo sapiens; how it was run: as §13
[25] = (§16) Antiviral activity against WEJO virus strain in PBLs (peripheral blood lymphocytes); type: functional, cell-based; details: Homo sapiens; how it was run: as §13
[26] = as §6; type: functional, cell-based; details: Homo sapiens; how it was run: as §5
[27] = as §7; type: functional, cell-based; details: Homo sapiens; how it was run: as §13
[28] = as §8; type: functional, cell-based; details: Homo sapiens; how it was run: as §13
[29] = (§17) Antiviral activity against subtype isolate D strain in PBLs (peripheral blood lymphocytes); type: functional, cell-based; details: Homo sapiens; how it was run: as §13
[30] = as §9; type: functional, cell-based; details: Homo sapiens; how it was run: as §13
[31] = as §10; type: functional, cell-based; details: Homo sapiens; how it was run: as §13
[32] = as §11; type: functional, cell-based; details: Homo sapiens; how it was run: as §13
[33] = as §4; type: functional, cell-based; details: Homo sapiens; how it was run: as §13
[34] = as §12; type: ADME, cell-based; details: human, read-out: TC50 (the source's name); how it was run: as §5
[35] = as §14; type: ADME, cell-based; details: human, read-out: TC50 (the source's name); how it was run: as §5
[36] = as §15; type: ADME, cell-based; details: human, read-out: TC50 (the source's name); how it was run: as §5
CCRF-CEM [37] = assay: Antiviral activity against site directed resistant isolate HIV-1 V179D in CEM cells; type: functional, cell-based, Homo sapiens; how it was run: as §3
[38] = as §17; type: ADME, cell-based; details: human, read-out: TC50 (the source's name); how it was run: as §5
[39] = as §16; type: ADME, cell-based; details: human, read-out: TC50 (the source's name); how it was run: as §5
cells = details: Homo sapiens

Cc1cn([C@H]2C[C@H](N=[N+]=[N-])[C@@H](CO)O2)c(=O)[nH]c1=O [ZIDOVUDINE]
IC50 [1]: 2 nM
CC50 [2]: > 200 µM
IC50 (CCRF-CEM [3]): 870 nM
IC50 (CCRF-CEM [4]): 82 nM
IC50 (CCRF-CEM [5]): 46 nM
IC50 (CCRF-CEM [6]): 7 nM
IC50 (CCRF-CEM [7]): 6 nM
IC50 (CCRF-CEM [8]): 40 nM
IC50 (CCRF-CEM [9]): 14 nM
IC50 (CCRF-CEM [10]): 80 nM
IC50 (CCRF-CEM [11]): 87 nM
IC50 (CCRF-CEM [12]): 8 nM
IC50 (CCRF-CEM [13]): 17 nM
CC50 [14]: > 170 µM
CC50 [15]: > 172 µM
CC50 [16]: > 180 µM
CC50 [17]: > 200 µM
CC50 [18]: > 200 µM
CC50 [19]: > 170 µM
CC50 [20]: > 200 µM
CC50 [21]: > 170 µM
IC50 [22]: 1 nM
IC50 [23]: 1 nM
IC50 [24]: 2 nM
IC50 [25]: 1 nM
IC50 [26]: 25 nM
IC50 [27]: 1 nM
IC50 [28]: 9 nM
IC50 [29]: 7 nM
IC50 [30]: 2 nM
IC50 [31]: 2 nM
IC50 [32]: 2 nM
IC50 [33]: 1 nM
CC50 [34]: > 190 µM
CC50 [35]: > 190 µM
CC50 [36]: > 190 µM
IC50 (CCRF-CEM [37]): 20 nM
CC50 [38]: > 200 µM
CC50 [39]: > 190 µM
IC50 (cells): 4 nM
